Activity calls are given as the source filed them. The rule behind the calls is not given here.
Tests used:
[1] = molecular target: T1, Kelch-like ECH-associated protein 1 (Homo sapiens, UniProt Q14145); experiment: Inhibition of FITC-labeled 9-mer Nrf2 peptide amide binding to human KEAP1 kelch domain (322 to 609 residues) expressed in Escherichia coli Arctic(DE3) cells incubated for 30 mins by fluorescence polarization assay
[2] = molecular target: T1, Kelch-like ECH-associated protein 1; experiment: Binding affinity to KEAP1 kelch domain in human NCM460 cells after 2 hrs by Western blot based affinity pulldown assay; assay type: cell-based
Method in brief: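 Streptavidin magnetic beads loaded with the biotin probe (50 µg/100 µL), 30 min at 4 °C, then free sites blocked with biotin. Beads incubated with NCM460 colonic cell lysate for 2 h at 4 °C with rotation and washed with TBS. Bound protein eluted in buffer with 2% SDS at 95 °C for 5 min. Analysed by SDS-PAGE and western blot with anti-Keap1 antibody.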

[3] = molecular target: T1, Kelch-like ECH-associated protein 1; experiment: Binding affinity to human KEAP1 kelch domain (322 to 609 residues) expressed in Escherichia coli Arctic(DE3) cells by biolayer interferometry method
Method in brief: (§1)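 Biotinylated probe immobilized on super streptavidin biosensor tips. Sequence: baseline, loading, second baseline, Keap1 Kelch domain association (kon), then dissociation (koff). Six Keap1 concentrations tested, all at 30 °C. Kinetic constants fitted from the sensorgrams, and Kd taken as koff/kon.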

[4] = molecular target: T1, Kelch-like ECH-associated protein 1; experiment: Binding affinity to human KEAP1 kelch domain (322 to 609 residues) expressed in Escherichia coli Arctic(DE3) cells assessed as association constant by biolayer interferometry method; method in brief: as §1
[5] = molecular target: T1, Kelch-like ECH-associated protein 1; experiment: Binding affinity to human KEAP1 kelch domain (322 to 609 residues) expressed in Escherichia coli Arctic(DE3) cells assessed as dissociation constant by biolayer interferometry method; method in brief: as §1
[6] = molecular target: T1, Kelch-like ECH-associated protein 1; experiment: Binding affinity to human KEAP1 kelch domain (322 to 609 residues) expressed in Escherichia coli Arctic(DE3) cells at 0.05 mM by isothermal titration calorimetry
Method in brief: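 ITC at 25 °C. Lyophilized Keap1 Kelch domain and the FITC probe both dissolved in 10 mM HEPES pH 7.4. Nineteen 2 µL injections of 0.05 mM probe, 2.5 min apart, stirred at 750 rpm, into cell holding 0.005 mM Kelch domain. Kd obtained from a 1:1 binding model fit.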

[7] = molecular target: T1, Kelch-like ECH-associated protein 1; experiment: Binding affinity to KEAP1 kelch domain in nucleus of human NCM460 cells at 10 uM after 10 hrs by DAPI staining based confocal microscopic analysis; assay type: cell-based
Method in brief: (§2)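 NCM460 colonic cells exposed to the FITC probe at 10 µM for 10 h, then fixed. Keap1 primary antibody applied overnight at 4 °C, then Alexa Fluor-labelled goat anti-rabbit secondary for 1 h at 37 °C. Nuclei stained with DAPI. Imaged by laser scanning confocal microscopy at excitation 570 and 340 nm for co-localization. Three separate experiments.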

[8] = molecular target: T1, Kelch-like ECH-associated protein 1; experiment: Binding affinity to KEAP1 kelch domain in cytoplasm of human NCM460 cells at 10 uM after 10 hrs by DAPI staining based confocal microscopic analysis; assay type: cell-based; method in brief: as §2

T1 sequence (Q14145 whole entry, the tested form may be a part): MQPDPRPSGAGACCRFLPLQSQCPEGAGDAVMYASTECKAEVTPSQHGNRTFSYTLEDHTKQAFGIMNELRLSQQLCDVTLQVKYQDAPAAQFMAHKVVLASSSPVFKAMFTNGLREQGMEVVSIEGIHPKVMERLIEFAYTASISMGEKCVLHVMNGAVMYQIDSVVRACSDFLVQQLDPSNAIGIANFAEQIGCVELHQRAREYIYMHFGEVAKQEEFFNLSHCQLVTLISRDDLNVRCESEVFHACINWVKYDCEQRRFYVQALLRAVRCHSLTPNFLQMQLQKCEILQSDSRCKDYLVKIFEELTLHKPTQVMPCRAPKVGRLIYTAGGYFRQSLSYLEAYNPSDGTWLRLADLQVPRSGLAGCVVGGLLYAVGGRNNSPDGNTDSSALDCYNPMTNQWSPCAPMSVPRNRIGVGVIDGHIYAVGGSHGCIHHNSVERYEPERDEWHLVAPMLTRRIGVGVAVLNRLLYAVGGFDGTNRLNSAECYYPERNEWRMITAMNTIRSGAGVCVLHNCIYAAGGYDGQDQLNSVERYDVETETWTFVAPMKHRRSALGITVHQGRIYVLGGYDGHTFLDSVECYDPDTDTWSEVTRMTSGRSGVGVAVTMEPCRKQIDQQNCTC

Compound | IC50 [1] [nM] | Activity [2] | Activity [3] | Kd [3] [nM] | K [4] [×10⁴ /M/s] | K [5] [×10⁻³ /s] | EC50 [1] [nM] | Kd [6] [nM] | Activity [7] | Activity [8]
COc1ccc(S(=O)(=O)N(CC(=O)O)c2ccc(N(CC(=O)O)S(=O)(=O)c3ccc(NC(=O)CCCC(=O)NCCN)cc3)c3ccccc23)cc1 | 30.7 |  |  |  |  |  |  |  |  | 
COc1ccc(S(=O)(=O)N(CC(=O)O)c2ccc(N(CC(=O)O)S(=O)(=O)c3ccc(NC(=O)CCCC(=O)NCCNC(=O)CCCC[C@@H]4SC[C@@H]5NC(=O)N[C@@H]54)cc3)c3ccccc23)cc1 | 74 | Active | Dose-dependent effect | 21.6 | 6.24 | 1.35 |  |  |  | 
COc1ccc(S(=O)(=O)N(CC(=O)O)c2ccc(N(CC(=O)O)S(=O)(=O)c3ccc(NC(=O)CCCC(=O)NCCNC(=S)Nc4ccc5c(c4)C(=O)OC54c5ccc(O)cc5Oc5cc(O)ccc54)cc3)c3ccccc23)cc1 |  |  |  |  |  |  | 14.7 | 29.1 | Active | Active
